# Reference: PubChem BioAssay AID540281 (Sanford-Burnham Center for Chemical Genomics, 2011)
# Hit rate of the full screen: of about 2,500 compounds, about 1,500 (60%) were called active.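 Rule for the calls: active = inhibition of at least 30% at 20 µM; inactive = the rest.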 So high a share suggests a set chosen from earlier hits. A selection follows. Non-standard residues stand in square brackets, D forms with d. Residues, ends and D or L forms follow the SMILES beside them. ξ: configuration not given here. ξM = CSCCC(N)C(=O)O
# Target: Carboxy-terminal domain RNA polymerase II polypeptide A small phosphatase 1 (Homo sapiens) (UniProt Q9GZU7)
# Sequence (Q9GZU7 76-261 limits assumed): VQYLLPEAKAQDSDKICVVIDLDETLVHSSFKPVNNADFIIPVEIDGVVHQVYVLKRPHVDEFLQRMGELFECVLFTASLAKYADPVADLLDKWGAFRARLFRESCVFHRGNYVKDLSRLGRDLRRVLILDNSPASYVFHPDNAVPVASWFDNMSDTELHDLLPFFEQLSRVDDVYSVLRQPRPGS
# Experiment: SCP1 dephosphorylation blockade at one dose – biochemical, colorimetric, single concentration, confirmation (AID 540281);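 note: plate controls were DMSO with enzyme for no effect and buffer wells lacking enzyme for full effect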
# Settings: recombinant SCP-1 catalytic domain, phosphate release, malachite green absorbance; at 20 µM; active compounds read high
# How it was run: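 Material – human SCP-1 phosphatase catalytic domain, residues 76-261 · Buffer or medium – Tris acetate buffer pH 5.5 with 10 mM MgCl2 and Tween-20 · Reagent – Phosphorylated 17-mer peptide as phosphatase substrate · Compound dosing – single 20 µM final compound concentration, 1.0% DMSO · Incubation – 45 min phosphatase reaction at RT · Technique – Phosphate-release colorimetry, 630 nm absorbance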
row,SMILES,inhibition
1,N#Cc1ccccc1CN1C(=O)S/C(=C/c2cccn2-c2cccc(C(=O)O)c2)C1=O,67% (active)
2,CC(C)c1ccc(NC(=S)NNc2ccc(Cl)c(C(=O)O)c2)cc1,4.8% (inactive)
3,COc1cccc2sc(N(CCCN(C)C)C(=O)C(c3ccccc3)c3ccccc3)nc12,-18.8% (inactive)
4,Cc1ccc(S(=O)(=O)Nc2nc(C)cc(-n3nc(C)cc3C)n2)cc1,-2.85% (inactive)
5,O=C(COC(=O)/C=C/c1ccc(Br)o1)Nc1cccc(S(=O)(=O)N2CCOCC2)c1,16.4% (inactive)
6,COc1ccc(Cc2nnc(NC(=O)Cc3cccs3)s2)cc1,77.3% (active)
7,CCCCCN1CC(O)=C(c2nc(-c3ccc(Cl)cc3)cs2)C1=N,71.5% (active)
8,COc1cccc(NC(C)=[N+](C)CCNS(=O)(=O)c2ccc(Cl)cc2)c1,92.4% (active)
9,COC(=O)c1ccc(-c2c(-c3ccccc3)ncc3cc(OC)c(OC)cc23)cc1,-1.8% (inactive)
10,N#Cc1c(-c2cccs2)nc(SCC(=O)c2ccc(Br)cc2)[nH]c1=O,78.5% (active)
11,O=C(CCS(=O)(=O)c1ccc(Br)cc1)NCCc1ccc(Cl)cc1,55.6% (active)
12,O=C(CN1CCN(S(=O)(=O)/C=C/c2ccccc2)CC1)NC(=O)NCc1ccco1,10.9% (inactive)
13,C[C@H](CO)N1C[C@H](C)[C@H](CN(C)C(=O)Nc2ccc(C(F)(F)F)cc2)Oc2c(NC(=O)c3ccncc3)cccc2C1=O,44.3% (active)
14,O=C(Cn1nnc(-c2ccc3c(c2)OCO3)n1)NCc1ccco1,30.9% (active)
15,Cc1nnc(SCC(=O)Nc2ccc(S(=O)(=O)Nc3ccc(Cl)nn3)cc2)s1,58.2% (active)
16,COc1cccc(CC(=O)OCC(=O)NCc2ccc3c(c2)OCO3)c1,-5.6% (inactive)
17,Cc1ccn2c(=O)nc(SCC(=O)NCc3ccc4c(c3)OCO4)nc2c1,57.6% (active)
18,COc1ccc(/C=C/C(=O)OCC(=O)NC2CCCCCC2)cc1OC,45.2% (active)
19,O=C(COc1ccc(-n2cnnn2)cc1)Nc1ccccc1Cl,56.8% (active)
20,Cc1c(CCC(=O)O)c(=O)oc2c(C)c(OCc3ccccc3Cl)ccc12,58.5% (active)
21,O=C1CCC(CCC(=O)N2CCCC(C(=O)c3ccc(Cl)cc3)C2)=NN1 (stereo not drawn),-8.97% (inactive)
22,O=C(CN1CCN(c2ccc(Cl)cc2)CC1)c1ccccc1,-15.3% (inactive)
23,CC1CCN(c2ccc(S(=O)(=O)Nc3cc(C(=O)O)cc(C(=O)O)c3)cc2[N+](=O)[O-])CC1,51.3% (active)
24,CNS(=O)(=O)c1cccc(C(=O)OCC(=O)N2c3ccccc3NC(=O)C2(C)C)c1,48.6% (active)
25,C=C1c2cccc(OC)c2O[C@H](C(=O)OCC)[C@@H]1CCCCCC,88% (active)
26,Cc1c(CCC(=O)O)c(=O)oc2cc(OCc3ccc(Br)cc3)ccc12,38.7% (active)
27,COC(=O)CNC(=O)C(CCSC)NC(C)=O (stereo not drawn) (Ac-[ξM]-Gly-OMe),-12.9% (inactive)
28,Cc1ccc(NC(=O)COc2ccc(/C=N\NC(=O)c3cccnc3)cc2)cc1C,81% (active)
